Assay results from ChEMBL document CHEMBL1136741, “Role of the glycopeptide framework in the antibacterial activity of hydrophobic derivatives of glycopeptide antibiotics” (2003).
In brackets after ≈: the same amount, converted by molar mass.

Columns and labels:
Enterococcus faecium [1] = experiment: Antibacterial activity against glycopeptide resistant Enterococcus faecium 569 strain; type: functional
Summary of the method: (§1)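 MIC by broth microdilution in Mueller Hinton broth following NCCLS procedures. Compounds were dissolved in 10% DMSO in water, then diluted in broth. Final DMSO was 1.28% at 128 µg/mL antibiotic down to 0.0013% at 0.13 µg/mL. Repeat determinations were usually identical and always within 2-fold.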

Enterococcus faecium [2] = experiment: Antibacterial activity against glycopeptide susceptible Enterococcus faecium 568 strain; type: functional
Summary of the method: (§2)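 MIC by broth microdilution in Mueller Hinton broth following NCCLS procedures. Compounds dissolved in 10% DMSO in water, then diluted in broth; test range 128 to 0.13 µg/mL, final DMSO 1.28% to 0.0013% accordingly. Repeat determinations usually identical and always within 2-fold. Strain 533 is a clinical isolate; strain 602 is a clinical S. haemoliticus isolate.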

Enterococcus faecalis [3] = experiment: Antibacterial activity against glycopeptide resistant Enterococcus faecalis 560 strain; type: functional; summary of the method: as §1
Enterococcus faecalis [4] = experiment: Antibacterial activity against glycopeptide susceptible Enterococcus faecalis 559 strain; type: functional; summary of the method: as §2
Staphylococcus aureus [5] = experiment: Antibacterial activity against glycopeptide intermediate resistant Staphylococcus aureus 3797 strain; type: functional; summary of the method: as §1
Staphylococcus aureus [6] = experiment: Antibacterial activity against glycopeptide intermediate resistant Staphylococcus aureus 3798 strain; type: functional; summary of the method: as §1
[7] = system: Staphylococcus epidermidis; experiment: Antibacterial activity against Staphylococcus epidermis 533 strain; type: functional
[8] = system: Staphylococcus haemolyticus; experiment: Antibacterial activity against Staphylococcus haemolyticus 602 strain

Row | Compound | MIC (Enterococcus faecium [1]) [µg/mL] | MIC (Enterococcus faecium [2]) [µg/mL] | MIC (Enterococcus faecalis [3]) [µg/mL] | MIC (Enterococcus faecalis [4]) [µg/mL] | MIC (Staphylococcus aureus [5]) [µg/mL] | MIC (Staphylococcus aureus [6]) [µg/mL] | MIC [7] [µg/mL] | MIC [8] [µg/mL]
1 | CCCCCCCCCCNC(=O)[C@H]1NC(=O)[C@H]2NC(=O)[C@H](NC(=O)[C@@H]3NC(=O)[C@H](CC(N)=O)NC(=O)[C@H](NC(=O)[C@@H](CC(C)C)NC)[C@H](O)c4ccc(c(Cl)c4)Oc4cc3cc(c4O[C@@H]3O[C@H](CO)[C@@H](O)[C@H](O)[C@H]3O[C@H]3C[C@](C)(N)C(O)[C@H](C)O3)Oc3ccc(cc3Cl)[C@H]2O)c2ccc(O)c(c2)-c2c(O)cc(O)cc21 (some centres not stated) | 8 (≈ 5.04 µM) | 0.5 (≈ 0.315 µM) | 8 (≈ 5.04 µM) | 0.5 (≈ 0.315 µM) | 1 (≈ 0.63 µM) | 1 (≈ 0.63 µM) | 0.5 (≈ 0.315 µM) | 1 (≈ 0.63 µM)
2 | CCCCCCCCCCNC(=O)[C@H]1NC(=O)[C@H]2NC(=O)[C@H](NC(=O)[C@@H]3NC(=O)[C@H]4NC(=O)[C@@H](Cc5ccc(c(Cl)c5)Oc5cc3cc(c5O)Oc3ccc(cc3Cl)[C@H]2O)NC(=O)[C@H](N)c2ccc(O)c(c2)Oc2cc(O)cc4c2)c2ccc(O)c(c2)-c2c(O)cc(O)cc21 | 4 (≈ 2.99 µM) | 0.25 (≈ 0.187 µM) | 4 (≈ 2.99 µM) | 0.5 (≈ 0.374 µM) | 1 (≈ 0.747 µM) | 1 (≈ 0.747 µM) | 0.13 (≈ 0.0971 µM) | 0.5 (≈ 0.374 µM)
3 | CC(=O)N[C@@H]1[C@H](O[C@@H]2c3ccc(c(Cl)c3)Oc3cc(cc(Oc4ccc(C[C@@H](N)CO)cc4Cl)c3O)[C@@H](N)C(=O)N[C@H]3C(=O)N[C@@H]2C(=O)N[C@H](C(=O)O)c2cc(O)cc(O[C@H]4O[C@H](CO)[C@@H](O)[C@@H](O)[C@@H]4O)c2-c2cc3ccc2O)O[C@@H](CO)[C@@H](O)[C@@H]1O | > 128 | 32 (≈ 25.5 µM) | > 128 | 64 (≈ 51 µM) | > 64 | > 64 | 64 (≈ 51 µM) | 64 (≈ 51 µM)
4 | NC(=O)C[C@@H]1NC(=O)[C@H](N)[C@H](O)c2ccc(c(Cl)c2)Oc2cc3cc(c2O)Oc2ccc(cc2)[C@@H](O)[C@@H]2NC(=O)[C@H](NC(=O)[C@@H]3NC1=O)c1ccc(O)c(c1)-c1c(O)cc(O)cc1[C@@H](C(=O)O)NC2=O |  | > 128 |  | > 128 | > 128 | > 128 | > 128 | > 128
5 | C[C@@H]1O[C@@H](O[C@H]2[C@H](Oc3c4cc5cc3Oc3ccc(cc3Cl)[C@@H](O)[C@@H](N)C(=O)N[C@@H](CC(N)=O)C(=O)N[C@H]5C(=O)N[C@H]3C(=O)N[C@H](C(=O)N[C@H](C(=O)NCc5ccc(-c6ccc(Cl)cc6)cc5)c5cc(O)cc(O)c5-c5cc3ccc5O)[C@H](O[C@H]3C[C@](C)(N)[C@@H](O)[C@H](C)O3)c3ccc(cc3)O4)O[C@H](CO)[C@@H](O)[C@@H]2O)C[C@](C)(N)[C@H]1O | 2 (≈ 1.23 µM) | 4 (≈ 2.45 µM) | 4 (≈ 2.45 µM) | 4 (≈ 2.45 µM) | 8 (≈ 4.91 µM) | 8 (≈ 4.91 µM) | 4 (≈ 2.45 µM) | 4 (≈ 2.45 µM)
6 | CCCCCCCCCCNC(=O)[C@H]1NC(=O)[C@H]2NC(=O)[C@H](NC(=O)[C@H](N)c3cc(Oc4ccc(C[C@@H](N)CO)cc4Cl)c(O)c(c3)Oc3ccc(cc3Cl)[C@H]2O[C@@H]2O[C@@H](CO)[C@@H](O)[C@H](O)[C@@H]2NC(C)=O)c2ccc(O)c(c2)-c2c(O[C@H]3O[C@H](CO)[C@@H](O)[C@@H](O)[C@@H]3O)cc(O)cc21 | 16 (≈ 11.5 µM) | 16 (≈ 11.5 µM) | 64 (≈ 45.9 µM) | 16 (≈ 11.5 µM) | 32 (≈ 22.9 µM) | 16 (≈ 11.5 µM) | 16 (≈ 11.5 µM) | 32 (≈ 22.9 µM)
7 | CCCCCCCCCCNC(=O)[C@H]1NC(=O)[C@H]2NC(=O)[C@H](NC(=O)[C@@H]3NC(=O)[C@H](CC(N)=O)NC(=O)[C@H](NC(=O)[C@@H](CC(C)C)NC)[C@H](O)c4ccc(c(Cl)c4)Oc4cc3cc(c4O)Oc3ccc(cc3)[C@H]2O)c2ccc(O)c(c2)-c2c(O)cc(O)cc21 | 4 (≈ 3.2 µM) | 4 (≈ 3.2 µM) | 4 (≈ 3.2 µM) | 4 (≈ 3.2 µM) | 4 (≈ 3.2 µM) | 4 (≈ 3.2 µM) | 4 (≈ 3.2 µM) | 4 (≈ 3.2 µM)
8 | CN[C@H](CC(C)C)C(=O)N[C@H]1C(=O)N[C@@H](CC(N)=O)C(=O)N[C@H]2C(=O)N[C@H]3C(=O)N[C@H](C(=O)N[C@H](C(=O)NCc4ccc(-c5ccc(Cl)cc5)cc4)c4cc(O)cc(O)c4-c4cc3ccc4O)[C@H](O[C@H]3C[C@](C)(N)[C@@H](O)[C@H](C)O3)c3ccc(cc3)Oc3cc2cc(c3O[C@@H]2O[C@H](CO)[C@@H](O)[C@H](O)[C@H]2O[C@H]2C[C@](C)(N)[C@@H](O)[C@H](C)O2)Oc2ccc(cc2Cl)[C@H]1O | 4 (≈ 2.28 µM) | 1 (≈ 0.569 µM) | 4 (≈ 2.28 µM) | 2 (≈ 1.14 µM) | 4 (≈ 2.28 µM) | 4 (≈ 2.28 µM) | 2 (≈ 1.14 µM) | 1 (≈ 0.569 µM)
9 | C[C@@H]1O[C@@H](O[C@H]2[C@H](Oc3c4cc5cc3Oc3ccc(cc3Cl)[C@@H](O)[C@@H](N)C(=O)N[C@@H](CC(N)=O)C(=O)N[C@H]5C(=O)N[C@H]3C(=O)N[C@H](C(=O)N[C@H](C(=O)O)c5cc(O)cc(O)c5-c5cc3ccc5O)[C@H](O[C@H]3C[C@](C)(N)[C@@H](O)[C@H](C)O3)c3ccc(cc3)O4)O[C@H](CO)[C@@H](O)[C@@H]2O)C[C@](C)(N)[C@H]1O | > 128 | 16 (≈ 11.2 µM) | > 128 | 16 (≈ 11.2 µM) | 64 (≈ 44.7 µM) | 64 (≈ 44.7 µM) | 16 (≈ 11.2 µM) | 16 (≈ 11.2 µM)
10 | CCCCCCCCCCNC(=O)[C@H]1NC(=O)[C@H]2NC(=O)[C@H](NC(=O)[C@@H]3NC(=O)[C@H](CC(N)=O)NC(=O)[C@H](N)[C@H](O)c4ccc(c(Cl)c4)Oc4cc3cc(c4O[C@@H]3O[C@H](CO)[C@@H](O)[C@H](O)[C@H]3O[C@H]3C[C@](C)(N)[C@@H](O)[C@H](C)O3)Oc3ccc(cc3)[C@H]2O[C@H]2C[C@](C)(N)[C@@H](O)[C@H](C)O2)c2ccc(O)c(c2)-c2c(O)cc(O)cc21 | 2 (≈ 1.27 µM) | 2 (≈ 1.27 µM) | 4 (≈ 2.55 µM) | 2 (≈ 1.27 µM) | 4 (≈ 2.55 µM) | 8 (≈ 5.1 µM) | 0.5 (≈ 0.318 µM) | 1 (≈ 0.637 µM)
11 | CCCCCCCCCCNC(=O)[C@H]1NC(=O)[C@H]2NC(=O)[C@H](NC(=O)[C@@H]3NC(=O)[C@H](CC(N)=O)NC(=O)[C@H](N)[C@H](O)c4ccc(c(Cl)c4)Oc4cc3cc(c4O)Oc3ccc(cc3)[C@H]2O)c2ccc(O)c(c2)-c2c(O)cc(O)cc21 | 64 (≈ 57.1 µM) | 64 (≈ 57.1 µM) | > 128 | 64 (≈ 57.1 µM) | 32 (≈ 28.5 µM) | 32 (≈ 28.5 µM) | 16 (≈ 14.3 µM) | 64 (≈ 57.1 µM)
12 | CN[C@H](CC(C)C)C(=O)N[C@H]1C(=O)N[C@@H](CC(N)=O)C(=O)N[C@H]2C(=O)N[C@H]3C(=O)N[C@H](C(=O)N[C@H](C(=O)NCc4ccc(-c5ccc(Cl)cc5)cc4)c4cc(O)cc(O)c4-c4cc3ccc4O)[C@H](O)c3ccc(cc3)Oc3cc2cc(c3O)Oc2ccc(cc2Cl)[C@H]1O | 8 (≈ 6.11 µM) | 8 (≈ 6.11 µM) | 8 (≈ 6.11 µM) | 8 (≈ 6.11 µM) | 8 (≈ 6.11 µM) | 8 (≈ 6.11 µM) | 4 (≈ 3.06 µM) | 8 (≈ 6.11 µM)
13 | CCCCCCCCCCNC(=O)[C@H]1NC(=O)[C@H]2NC(=O)[C@H](NC(=O)[C@@H]3NC(=O)[C@H](CC(N)=O)NC(=O)[C@H](NC(=O)[C@@H](CC(C)C)NC)[C@H](O)c4ccc(c(Cl)c4)Oc4cc3cc(c4O[C@@H]3O[C@H](CO)[C@@H](O)[C@H](O)[C@H]3O[C@H]3C[C@](C)(N)[C@@H](O)[C@H](C)O3)Oc3ccc(cc3)[C@H]2O[C@H]2C[C@](C)(N)[C@@H](O)[C@H](C)O2)c2ccc(O)c(c2)-c2c(O)cc(O)cc21 | 2 (≈ 1.18 µM) | 0.5 (≈ 0.295 µM) | 4 (≈ 2.36 µM) | 1 (≈ 0.589 µM) | 4 (≈ 2.36 µM) | 4 (≈ 2.36 µM) | 0.13 (≈ 0.0766 µM) | 0.13 (≈ 0.0766 µM)
14 | CN[C@H](CC(C)C)C(=O)N[C@H]1C(=O)N[C@@H](CC(N)=O)C(=O)N[C@H]2C(=O)N[C@H]3C(=O)N[C@H](C(=O)N[C@H](C(=O)O)c4cc(O)cc(O)c4-c4cc3ccc4O)[C@H](O)c3ccc(c(Cl)c3)Oc3cc2cc(c3O[C@@H]2O[C@H](CO)[C@@H](O)[C@H](O)[C@H]2O[C@H]2C[C@](C)(N)[C@H](O)[C@H](C)O2)Oc2ccc(cc2Cl)[C@H]1O [VANCOMYCIN] | > 128 |  | > 128 | 1 (≈ 0.69 µM) | 16 (≈ 11 µM) | 8 (≈ 5.52 µM) |  | 
